Where two headings read alike, the source gives them in different places.
Experiments:
[1] = calculated, gas-phase; ref 18c; cited from earlier work
[2] = cited from earlier work
[3] = B3LYP calculated gas-phase O–H BDEs, ionization potentials and acidities; conditions: predicted; 5a vs 2, 6a vs 3
[4] = Spectrophotometric determination of pKa values; type: physicochemical; conditions: 298 K, 10 mM potassium phosphate, 200 mM KCl, spectrophotometry
Outline: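 UV spectra were recorded in buffer at varied pH, blank first. Compound was added from a 25 mM ethanol stock and the pH was remeasured. Aryloxide fraction came from absorbance at λmax, normalised between low- and high-pH limits. pKa was obtained by fitting the fraction versus pH to a sigmoidal function.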

[5] = Anodic peak potentials by differential pulse voltammetry; type: physicochemical; conditions: 298 K versus Ag/AgCl, at the pKa
Outline: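 Glassy carbon working electrode (alumina-polished between trials), Ag/AgCl reference, platinum wire counter. Buffer was 10 mM potassium phosphate with KCl electrolyte, pH set with KOH or HCl. Compound was added from a 25 mM ethanol stock, pH was measured, and the solution was argon-purged 1 min. DPV used 0.05 s pulse width, 0.2 s pulse period and 10 mV/s at 298 K. […].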

[6] = Inhibited autoxidation of styrene; conditions: for kinh: 303 K in chlorobenzene, initiated by AMVN, styrene autoxidation; for inhibition rate constant, fold lower than for 1: relative to 1
[7] = biological target: T1, ovine COX-1 (Ovis aries, UniProt P05979); experiment: Inhibition of oCOX-1; type: biochemical; conditions: for oCOX-1 inhibition (prostaglandin biosynthesis), fold more effective than ApAP: relative to ApAP; for oCOX-1 inhibition, fold less effective than 1: relative to 1
T1 sequence (P05979 25-600): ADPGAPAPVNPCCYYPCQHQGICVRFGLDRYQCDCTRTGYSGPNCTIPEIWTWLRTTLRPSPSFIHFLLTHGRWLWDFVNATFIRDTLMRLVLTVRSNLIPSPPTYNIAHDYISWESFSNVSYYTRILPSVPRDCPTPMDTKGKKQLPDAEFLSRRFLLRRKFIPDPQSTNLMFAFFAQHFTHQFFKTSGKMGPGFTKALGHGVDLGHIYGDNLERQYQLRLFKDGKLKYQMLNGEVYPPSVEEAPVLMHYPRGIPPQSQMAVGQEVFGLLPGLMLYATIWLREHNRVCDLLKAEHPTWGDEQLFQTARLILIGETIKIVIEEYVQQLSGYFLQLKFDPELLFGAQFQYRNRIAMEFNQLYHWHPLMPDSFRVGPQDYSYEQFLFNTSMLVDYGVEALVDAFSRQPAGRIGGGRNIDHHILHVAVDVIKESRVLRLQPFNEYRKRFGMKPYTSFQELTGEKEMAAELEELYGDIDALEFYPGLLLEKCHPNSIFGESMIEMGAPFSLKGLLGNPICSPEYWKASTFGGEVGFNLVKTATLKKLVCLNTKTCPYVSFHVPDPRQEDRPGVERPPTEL
Outline: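 Ovine COX-1 was purified from ram seminal vesicles and held 30 min on ice with 2 equiv hematin in Tris·HCl pH 8.0 plus 500 μM phenol. It was then warmed 2 min at 37 °C with compound. The reaction used [¹⁴C]arachidonic acid (0.5 μM final, prewarmed 30 s) and was started with enzyme at 5.4 nM. It was quenched after 8 s with acidic ether–methanol containing BHA. Products were resolved by radio-TLC. Activity was expressed as % of control, 4–6 values per point.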

[8] = biological target: T2, oCOX-1 peroxidase (Ovis aries, UniProt P05979); experiment: Effect on reduction of PPHP to PPA; type: biochemical, ovine; conditions: for peroxidase activation at low concentration: at 100 μM, compared with 1-3; for increase in peroxidase activity of oCOX-1: at a concentration of 1 mM, PPHP to PPA
T2 sequence (P05979 25-600): T1 sequence (P05979 25-600)
Outline: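 Ovine COX-1 was held 30 min on ice with 2 equiv hematin in Tris·HCl pH 8.0 without phenol. It was warmed 5 min at 37 °C with or without compound. PPHP (10 μM final) was prewarmed 2 min. The reaction was started with enzyme at 5.4 nM and quenched after 8 s with ice-cold ether–methanol–citric acid. The organic phase was dried under nitrogen, redissolved in 65% methanol–water, and analysed by HPLC for PPA formation.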

[9] = tested on: HepG2 cells; experiment: Cytotoxicity assay with HepG2 cell line; type: cell-based, human; conditions: for intracellular ATP levels, fold control levels: HepG2, 24 h exposure; for decrease of total intracellular ATP concentration compared to control: 2 mM (highest exposure level)
Outline: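 HepG2 cells (ATCC) were grown in DMEM with 10% FBS, non-essential amino acids, penicillin–streptomycin, pyruvate and glutamine, under 5% CO₂ at 37 °C. Cells were seeded at 10⁵ cells/mL with ethanol or water vehicle below 0.5%. Serial compound dilutions, up to 2 mM, were applied for 24 h with 2–3 replicates per dose. Cells were lysed for 5 min and ATP read by luciferin–luciferase luminescence after 10 min at room temperature. Values were taken relative to untreated control.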

[10] = reference antioxidants; ref 27b; cited from earlier work
[11] = biological target: T3, oCOX-1 (Ovis aries, UniProt P05979); experiment: pH-dependent inhibition of COX-1; type: biochemical, ovine; conditions: pH 6.6 to 8.5; 0.5 mM 1; 1.0 mM 2 and 3
T3 sequence (P05979 25-600): T1 sequence (P05979 25-600)
Outline: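 COX-1 radiolabelled arachidonic acid (0.5 μM) assay: hematin-reconstituted enzyme at 5.4 nM, 8 s reaction at 37 °C, radio-TLC. Buffers were Tris·HCl at pH 8.5, 8.0 and 7.4, and sodium phosphate at pH 8.0, 7.4 and 6.6, all with 500 μM phenol. Compound was present at 0.5 or 1.0 mM final. Activity was expressed as % of the uninhibited control in the same buffer and pH. Significance was tested by Student t-test.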

[12] = biological target: T4, soybean lipoxygenase-1 (sLOX-1) (Glycine max, UniProt P08170); experiment: Inhibition of sLOX-1; type: biochemical; conditions: up to 0.25 mM
T4 sequence (P08170 1-839): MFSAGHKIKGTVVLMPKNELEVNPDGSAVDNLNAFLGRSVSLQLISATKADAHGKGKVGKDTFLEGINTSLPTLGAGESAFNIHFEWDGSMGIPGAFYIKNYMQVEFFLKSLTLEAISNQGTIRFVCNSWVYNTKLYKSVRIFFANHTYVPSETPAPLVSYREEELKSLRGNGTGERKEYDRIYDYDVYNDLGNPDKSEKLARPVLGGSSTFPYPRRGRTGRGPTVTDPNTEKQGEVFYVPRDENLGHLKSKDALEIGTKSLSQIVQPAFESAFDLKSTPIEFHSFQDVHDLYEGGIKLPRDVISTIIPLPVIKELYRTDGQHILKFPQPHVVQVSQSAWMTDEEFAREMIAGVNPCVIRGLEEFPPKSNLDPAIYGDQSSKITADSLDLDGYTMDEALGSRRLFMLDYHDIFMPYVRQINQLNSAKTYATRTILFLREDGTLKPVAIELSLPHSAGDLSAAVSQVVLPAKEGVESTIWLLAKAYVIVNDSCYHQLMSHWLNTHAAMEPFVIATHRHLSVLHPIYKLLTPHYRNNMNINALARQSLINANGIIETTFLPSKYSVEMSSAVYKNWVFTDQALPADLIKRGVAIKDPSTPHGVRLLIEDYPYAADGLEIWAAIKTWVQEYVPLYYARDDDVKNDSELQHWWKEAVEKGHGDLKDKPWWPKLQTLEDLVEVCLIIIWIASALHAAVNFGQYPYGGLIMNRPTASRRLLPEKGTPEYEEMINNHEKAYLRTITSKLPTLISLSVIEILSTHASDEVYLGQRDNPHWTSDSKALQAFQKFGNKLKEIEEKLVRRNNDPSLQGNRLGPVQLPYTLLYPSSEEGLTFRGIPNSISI
Outline: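 Soybean LOX-1 was purified from a commercial preparation. Linoleic acid (20 μM) was in 100 mM borate pH 9.2. Compound was added from ethanol at […] final (<5% ethanol), then enzyme at 3 nM final. Initial rates (<10% conversion) were followed at 234 nm as 13-HPODE formation. Rates were expressed relative to no-compound controls, 4–6 values per point, and IC50 was derived.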

**Q.** Which IP [1] does the source give for `CN(C)c1ccc(O)cc1` [4a, reference compound] here?
**A.** 157.7 kcal/mol

**Q.** What about the “O–H BDE” value [1] of the same compound?
**A.** 76.0 kcal/mol

**Q.** And the “stability under ambient conditions” value [2]?
**A.** too unstable

**Q.** With `CN(C)c1ccc(O)cn1` [5a] as the compound, how does the “O–H BDE lower than in 2 and 3” value [3] read?
**A.** 5 to 6 kcal/mol

**Q.** And the pKa [4]?
**A.** 9.27

**Q.** And the “Epa @ pKa” value [5]?
**A.** 0.12 V

**Q.** What about the kinh [6] of the same compound?
**A.** 4.8 × 10^6 ^d M^−1 s^−1

**Q.** What about the “oCOX-1 inhibition (prostaglandin biosynthesis), fold more effective than ApAP” value [7] of the same compound?
**A.** ca. 12 fold

**Q.** And the “effect on peroxidase activity at higher concentration” value ([8]; above 100 μM)?
**A.** abolishes peroxidase activity

**Q.** And the “peroxidase activation at low concentration” value [8]?
**A.** greater peroxidase activation

**Q.** And the “effect on ATP production” value ([9]; HepG2, 24 h, by 500 μM exposure)?
**A.** eliminating ATP production

**Q.** What about the “intracellular ATP levels, fold control levels” value ([9]; 10 μM) of the same compound?
**A.** ca. 1.75 fold

**Q.** What about the “cytotoxicity in preliminary HepG2 viability assays” value ([9]; HepG2 cell culture) of the same compound?
**A.** relatively toxic

**Q.** What about the IP [1] of the same compound?
**A.** 164.6 kcal/mol

**Q.** What about the “O–H BDE” value [1] of the same compound?
**A.** 77.0 kcal/mol

**Q.** And the “stability under ambient conditions” value [2]?
**A.** quite stable

**Q.** Which “O–H BDE lower than in 2 and 3” value [3] does the source give for `CN(C)c1ncc(O)cn1` [6a] here?
**A.** 5 to 6 kcal/mol

**Q.** What about the pKa [4] of the same compound?
**A.** 8.18

**Q.** What about the “Epa @ pKa” value [5] of the same compound?
**A.** 0.31 V

**Q.** And the kinh [6]?
**A.** 1.1 × 10^6 ^d M^−1 s^−1

**Q.** What about the “oCOX-1 inhibition (prostaglandin biosynthesis), fold more effective than ApAP” value [7] of the same compound?
**A.** ca. 12 fold

**Q.** And the “peroxidase activation at low concentration” value [8]?
**A.** greater peroxidase activation

**Q.** And the “decrease of total intracellular ATP concentration compared to control” value ([9]; HepG2, 24 h)?
**A.** 31.3 ± 1.0%

**Q.** And the “intracellular ATP concentration relative to control” value ([9]; HepG2, 24 h, beyond 1 mM)?
**A.** at or above the control

**Q.** And the “intracellular ATP levels, fold control levels” value ([9]; 100 μM)?
**A.** ca. 1.8 fold

**Q.** And the IP [1]?
**A.** 174.6 kcal/mol

**Q.** And the “O–H BDE” value [1]?
**A.** 78.3 kcal/mol

**Q.** What about the “stability under ambient conditions” value [2] of the same compound?
**A.** quite stable

**Q.** For `Cc1cc(C(C)(C)C)c(O)c(C(C)(C)C)c1` [BHT, butylated hydroxytoluene], which kinh [10] is on record?
**A.** 140000 M⁻¹ s⁻¹

**Q.** Which “Epa @ pKa” value [5] does the source give for `CC(=O)Nc1ccc(O)cc1` [compound 1, Acetaminophen, reference compound] here?
**A.** 0.32 V

**Q.** And the kinh [6]?
**A.** 500000 M⁻¹ s⁻¹

**Q.** What about the kinh ([6]; listed as ApAP) of the same compound?
**A.** 500000 M⁻¹ s⁻¹

**Q.** What about the “inhibition rate constant, fold larger than that of BHT” value ([6]; relative to BHT) of the same compound?
**A.** ~4 fold

**Q.** And the IC50 [7]?
**A.** 250 µM

**Q.** What about the “increase in peroxidase activity of oCOX-1” value [8] of the same compound?
**A.** 11 fold

**Q.** And the “pH-dependence of oCOX-1 inhibition” value [11]?
**A.** did not change significantly

**Q.** What about the “inhibition of sLOX-1” value [12] of the same compound?
**A.** does not inhibit

**Q.** What about the “decrease of total intracellular ATP concentration compared to control” value ([9]; HepG2, 24 h) of the same compound?
**A.** 24.8 ± 1.0%

**Q.** What does the source list for `CC(=O)Nc1ccc(O)cn1` [compound 2]?
**A.** pKa [4]: 8.28; Epa @ pKa [5]: 0.48 V; kinh [6]: 40000 M⁻¹ s⁻¹; inhibition rate constant, fold lower than for 1 [6]: 12.5 fold; oCOX-1 inhibition, fold less effective than 1 [7]: ca. 1.6 fold; increase in peroxidase activity of oCOX-1 [8]: only slightly; pH-dependence of oCOX-1 inhibition [11]: markedly improved at higher pH

**Q.** For `CC(=O)Nc1ncc(O)cn1` [compound 3], which pKa [4] is on record?
**A.** 5.89

**Q.** What about the “Epa @ pKa” value [5] of the same compound?
**A.** 1.02 V

**Q.** What about the kinh [6] of the same compound?
**A.** 10000 M⁻¹ s⁻¹

**Q.** What about the “inhibition rate constant, fold lower than for 1” value [6] of the same compound?
**A.** 50 fold

**Q.** And the “oCOX-1 inhibition, fold less effective than 1” value [7]?
**A.** ~3 fold

**Q.** What about the “increase in peroxidase activity of oCOX-1” value [8] of the same compound?
**A.** only slightly

**Q.** What about the “pH-dependence of oCOX-1 inhibition” value [11] of the same compound?
**A.** markedly improved at higher pH

**Q.** For `Cc1c(C)c2c(c(C)c1O)CC[C@@](C)(CCC[C@H](C)CCC[C@H](C)CCCC(C)C)O2` [α-tocopherol], which kinh [10] is on record?
**A.** 3.2e+06 M⁻¹ s⁻¹
